Source: PubChem BioAssay
The list is not random: actives were taken first. Their share in the collection is about 2.8%.
Arbovirus inh: antivirals against arbovirus infection; inhibition, % at 10 µM; 200,000 compounds, 0.37% hits; arbovirus infection cell-based antiviral screen; in the data active = inhibition above about 30%
Calpain2 inh: blocks pig calpain II enzyme activity; purified calpain II, fluorogenic peptide substrate, 30 min; inhibition, % at 16 µM; 220,000 compounds, 0.37% hits;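 active = inhibition above about 50%, limit read from the data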
Mcl1 Noxa PPI: Mcl-1/Noxa interaction inhibition; AID 1022; inhibition, % at 21.7 µM; TR-FRET Mcl-1/Noxa peptide binding, 2 h; 220,000 compounds, 1.5% hits; Q07820;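 active = compounds that cut the protein-peptide binding signal by more than 50% relative to plate controls in a single-dose test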;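 also: His-tagged Mcl-1 with rhodamine Noxa BH3 peptide and terbium anti-His antibody; 0% = Mcl-1 plus Noxa peptide wells and 100% = peptide-only wells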
Target sequence (Q07820 whole entry, looked up): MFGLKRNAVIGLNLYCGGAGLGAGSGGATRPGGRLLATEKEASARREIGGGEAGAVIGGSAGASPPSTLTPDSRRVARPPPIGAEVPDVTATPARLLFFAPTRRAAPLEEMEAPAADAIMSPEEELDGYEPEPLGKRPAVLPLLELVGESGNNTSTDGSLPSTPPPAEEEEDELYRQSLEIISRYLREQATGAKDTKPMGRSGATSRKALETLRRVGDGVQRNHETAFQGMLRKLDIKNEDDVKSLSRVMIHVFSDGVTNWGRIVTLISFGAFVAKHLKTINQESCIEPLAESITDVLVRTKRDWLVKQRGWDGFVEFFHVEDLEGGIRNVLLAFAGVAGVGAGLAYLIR
Bim-Mcl-1: disrupts Bim peptide binding to human Mcl-1. Q07820. Bead-based flow cytometry, Bim peptide-Mcl-1 binding. inhibition, % at 10 µM. 190,000 compounds, 0.1% hits. AID 1009; in the data active = inhibition above about 40%;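 also: 0% = no compound tracer wells and 100% = peptide blocker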
Biofilm kill mix: mixture kills Candida albicans biofilm cells | C. albicans biofilm persisters + clotrimazole, fluorescence viability; primary screen in compound mixtures of four per well | inhibition, % at 7.6 µM | 120,000 compounds, 0.02% hits;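 active = inhibition above 30.3% in the primary screen of four-compound pools, then above 30% when the compound was retested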;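 also: compounds exposed to preformed 24 h biofilms for 48 h; 0% = untreated biofilm control and 100% = clotrimazole plus chlorhexidine kill blank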
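Incubation: 24 h biofilm formation, then 48 h compound exposure, 37 °C | Material: C. albicans biofilms | Buffer or medium: RPMI/MOPS medium, pH 7.0 | Measured by: 2-h Alamar Blue fluorescence, 535/590 nm excitation/emission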
Mcl1 Bid PPI: Mcl-1/Bid interaction inhibition. TR-FRET Mcl-1/Bid-Dy647 peptide binding, 1536-well. AID 1021. Q07820. inhibition, % at 21.7 µM. 220,000 compounds, 0.97% hits;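 active = compounds that cut the binding signal by more than half at the single screening dose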;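 also: His-tagged Mcl-1 with europium anti-His antibody binding Bid BH3 peptide; 0% = Mcl-1 plus peptide wells and 100% = peptide-only wells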
* marks the source's active call; other numbers are inactive results; i = inactive; · = no result shown.

SMILES	Arbovirus inh	Calpain2 inh	Mcl1 Noxa PPI	Bim-Mcl-1	Biofilm kill mix	Mcl1 Bid PPI
CC(C)N(Cc1nc(-c2ccc(Cl)cc2)no1)C(=O)CCCN1C(=O)c2ccccc2C1=O	11.5	65.4*	3.0	-6.0	·	1.5
O=C(c1ccc(Oc2ccccc2)cc1)c1nc2c(n1O)CCCC2	-1.2	75.3*	-0.1	0.0	·	-2.2
CCOC(=O)CSc1ccc(C(=O)Nc2ccc(OC)cc2)cn1	-1.1	6.1	-8.1	0.0	5.3	7.0
N#C/C(=C\c1cn[nH]c1-c1ccc(Cl)cc1)C(=O)NCc1ccccc1	36.8*	-14.2	10.1	0.0	·	-17.0
COc1ccc2nc(NC(=O)C3CCCN(S(=O)(=O)c4cccc5nonc45)C3)sc2c1 (stereo not drawn)	-7.3	-84.1	7.4	-2.0	·	-15.3
CCOC(=O)Cc1csc(NC(=O)Cc2ccc(Br)cc2)n1	·	16.2	-9.1	·	17.5	-1.5
O=C(O)/C=C\C(=O)Nc1ccc(Oc2ccccc2)cc1	8.5	-14.8	-12.5	2.0	·	-6.8
Cc1cccc(/C=C/c2nc3ccccc3c(=O)[nH]2)c1	-18.1	i	1.8	-2.0	22.7	-9.7
O=C(CN1CCN(Cc2ccccc2Cl)CC1)N/N=C/c1ccccn1	·	9.4	69.2*	·	-6.7	-18.5
CC(C)=NNc1cc([N+](=O)[O-])cc2c1C(=O)N(C)S2=O (stereo not drawn)	1.9	29.2	7.9	-2.0	9.5	-34.5
O=C(Nc1ccccc1C(=O)O)c1ccc2ccccc2n1	42.1*	15.8	13.5	0.0	·	19.3
COc1ccc(C2C(C#N)=C(N)OC3=C2C(=O)CCC3)cc1OC (stereo not drawn)	2.1	20.2	-4.1	-3.0	14.2	70.0*
CCn1c2ccccc2c2cc(NC(=O)c3coc(=O)c(Br)c3)ccc21	·	-29.2	69.3*	·	13.3	38.1
CC(=O)c1c(C)[nH]c(C(=O)OCc2nnc(-c3ccccc3)o2)c1C	13.6	-29.7	-15.4	-2.0	·	51.3*
O=C(/C=C\c1ccc(-c2cccc([N+](=O)[O-])c2)o1)N1CCOCC1	-1.5	-3.5	8.0	-1.0	4.1	-9.8
Cc1cc(N2CCN(C)CC2)n2cc(-c3ccc(F)cc3)nc2n1	5.6	-498.9	57.8*	-1.0	·	-21.7
O=C(N=Nc1c(O)[nH]c2ccc(Cl)cc12)c1cc(-c2cccs2)nc2ccccc12	-10.3	89.0*	59.7*	-1.0	16.5	85.1*
O=C1OCc2ccc(NC(=O)C3CC3)cc21	2.1	-7.5	10.6	2.0	-0.1	-29.6
Cc1ccc(-c2nn(-c3ccccc3)cc2/C=C2\SC(=S)N(CC(=O)O)C2=O)cc1	·	49.0	88.1*	·	24.1	35.5
COC(=O)C(=O)/C=C(\O)c1ccc(C)cc1	12.5	7.8	57.4*	-1.0	·	-22.9
C=CCOC(=O)/C(=C\c1ccccc1)NC(=O)c1ccc(C)cc1	-10.5	-24.7	117.0*	1.0	9.8	-17.1
c1ccc2c(c1)ncn2CCCCOc1ccc2c(c1)CCC2	-32.5	-2.4	39.1	-1.0	·	68.6*
O=C(CCn1cccc(C(F)(F)F)c1=O)Nc1cccc(C(F)(F)F)c1	·	-18.8	9.1	·	20.1	23.5
CCOC(=O)c1ccc(S(=O)(=O)N2CCN(C3CCCC3)CC2)cc1	11.2	-26.2	3.7	0.0	12.3	-2.9
O=C(NCCCN1CCOCC1)C(=O)N/N=C/c1cccc2ccccc12	·	-15.8	1.8	·	9.8	-2.6
SMILES	Arbovirus inh	Calpain2 inh	Mcl1 Noxa PPI	Bim-Mcl-1	Biofilm kill mix	Mcl1 Bid PPI
O=C(COC(=O)CCN=C1NS(=O)(=O)c2ccccc21)NC1CCCCCCC1	·	-10.7	-13.2	·	14.7	-23.6
O=C(O)CCCNc1ccc(S(=O)(=O)Nc2ccccc2C(=O)O)cc1C(=O)O	2.9	-16.6	60.5*	-4.0	·	21.6
CCn1cc(C(=O)Nc2ccc(OC)c(S(=O)(=O)N3CCCCC3)c2)c(=O)c2ccc(C)nc21	-1.5	-19.2	-20.0	-5.0	7.3	-19.8
Cc1cc(C)c(N)c(C(=O)O)c1	·	-156.7	12.8	·	21.7	61.0*
COc1cc2[nH]c(=O)c(C(=O)NCCCN3CCOCC3)c(O)c2cc1OC	6.5	-111.1	67.5*	-3.0	32.1	11.7
COc1ccc(N2CCN(c3cnc4ccccc4n3)CC2)cc1	-8.2	1.4	59.0*	3.0	16.0	-15.9
O=C1OC(c2ccccc2)=C/C1=C/N1CCCCC1	5.9	19.7	13.9	0.0	·	85.7*
Cn1c(-c2cc3c(C(F)(F)F)nn(C)c3s2)n[nH]c1=S	-0.4	-493.6	6.3	-4.0	·	10.3
CCOC(=O)C1CCCN(c2c(N3CCN(c4cccc(Cl)c4)CC3)c(=O)c2=O)C1 (stereo not drawn)	6.2	14.3	-1.4	-4.0	8.6	86.1*
CC(C)CN(CC(C)C)C(=S)NC1CCCCC1	5.6	5.7	15.4	-1.0	17.8	93.0*
O=C(O)CCN1C(=O)/C(=C/c2cn(-c3ccccc3)nc2-c2cccs2)SC1=S	-12.1	0.8	88.0*	-2.0	-4.0	83.6*
CSc1ccccc1NC(=O)CN1CCCCC1	14.1	-5.2	-2.1	0.0	11.5	-18.2
N#CC1=C(S)N(c2ccccc2)C(c2ccc(-c3cccc(Cl)c3)o2)NC1=O (stereo not drawn)	-13.5	-19.3	69.0*	-3.0	15.0	-29.9
O=C(/C=C/c1ccccc1)NC(=S)Nc1ncccn1	·	-20.1	68.1*	·	15.6	-76.0
O=C(NC1CCCC1)c1ccc2nc(-c3ccco3)c(-c3ccco3)nc2c1	-3.6	-41.2	100.6*	4.0	·	28.7
O=C(CSc1n[nH]c(=O)[nH]c1=O)Nc1ccc2c(c1)C(=O)c1ccccc1C2=O	·	-17.9	101.4*	·	20.9	60.5*
CC(C)(C)C1CCc2sc(C(=O)NNC(=O)CCl)cc2C1 (stereo not drawn)	-33.3	66.5*	-3.5	2.0	16.1	-24.6
CN(CCCNC(=O)Cn1cccc1C(=O)c1ccccc1)C1CCCCC1	4.8	-23.5	21.0	0.0	13.6	-22.1
CN(C)c1ccc(NC(=O)c2sc(SCC(=O)Nc3ccc(Br)cc3)nc2N)cc1	-1.3	-4.5	33.7	1.0	·	20.5
Cc1ccccc1NCC(=O)N=Nc1c(O)[nH]c2ccc([N+](=O)[O-])cc12	·	-1.6	53.5*	·	21.4	-30.4
COc1ccc(OC)c(NC(=O)c2cc(-c3cc(Cl)ccc3O)n[nH]2)c1	22.0	-84.2	11.8	-3.0	·	7.8
O=C(NN(CC(O)COc1ccccc1)CC(O)COc1ccccc1)c1ccccc1 (stereo not drawn)	·	-5.6	7.4	·	5.2	-6.2
CN1C[C@@H]2C[C@@H](c3cccn3-c3nccs3)N3CCC[C@@]23C1=O	0.5	18.0	8.7	-4.0	9.5	-7.1
